Laboratory results published in ChEMBL document CHEMBL3259814, “Synthesis and biological evaluation of compounds which contain pyrazole, thiazole and naphthalene ring as antitumor agents” (Bioorg Med Chem Lett, 2014).
The source made the active and inactive calls. The calls are words filed in the database; no cut-off is given here.

Columns and labels:
HeLa [1] = assay: cells; assay type: functional, cell-based; settings: Homo sapiens
HepG2 = assay: cells; assay type: functional, cell-based; settings: Homo sapiens;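 further: antiproliferative effect read out as growth inhibition by CCK8 assay, measured after 24–48 h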
[2] = Antiproliferative activity against human macrophages assessed as alteration in cell morphology after 24 hrs by CCK8 assay; assay type: cell-based, Macrophage
[3] = Antiproliferative activity against human BGC823 cells assessed as growth inhibition after 24 to 48 hrs by CCK8 assay; assay type: functional, cell-based; settings: BGC-823
Method in brief: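 The CCK8 assay was run on BGC823 cells alongside HeLa and HepG2 cells. Inhibition of cell proliferation was reported as IC50.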

[4] = molecular target: Epidermal growth factor receptor (Homo sapiens, UniProt P00533); assay type: cell-based, Sf-9
HeLa [5] = assay: Toxicity against human HeLa cells assessed as survival at 0.14 uM by CCK8 assay; assay type: cell-based
Method in brief: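 HeLa survival ratio was measured against compound concentration by CCK8 assay, including 0.14 µM. This was done before the migration testing.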

HeLa [6] = assay: Antimetastatic activity against human HeLa cells at 0.08 to 0.12 uM by transwell migration assay; assay type: functional, cell-based
Method in brief: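 HeLa cell migration was tested at 0.08, 0.10 and 0.12 µM. Migrating cells are expressed as a percentage of an untreated control set at 100%. Data are mean ± SD, with p < 0.05 versus control.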

Chain of Epidermal growth factor receptor (P00533 whole entry): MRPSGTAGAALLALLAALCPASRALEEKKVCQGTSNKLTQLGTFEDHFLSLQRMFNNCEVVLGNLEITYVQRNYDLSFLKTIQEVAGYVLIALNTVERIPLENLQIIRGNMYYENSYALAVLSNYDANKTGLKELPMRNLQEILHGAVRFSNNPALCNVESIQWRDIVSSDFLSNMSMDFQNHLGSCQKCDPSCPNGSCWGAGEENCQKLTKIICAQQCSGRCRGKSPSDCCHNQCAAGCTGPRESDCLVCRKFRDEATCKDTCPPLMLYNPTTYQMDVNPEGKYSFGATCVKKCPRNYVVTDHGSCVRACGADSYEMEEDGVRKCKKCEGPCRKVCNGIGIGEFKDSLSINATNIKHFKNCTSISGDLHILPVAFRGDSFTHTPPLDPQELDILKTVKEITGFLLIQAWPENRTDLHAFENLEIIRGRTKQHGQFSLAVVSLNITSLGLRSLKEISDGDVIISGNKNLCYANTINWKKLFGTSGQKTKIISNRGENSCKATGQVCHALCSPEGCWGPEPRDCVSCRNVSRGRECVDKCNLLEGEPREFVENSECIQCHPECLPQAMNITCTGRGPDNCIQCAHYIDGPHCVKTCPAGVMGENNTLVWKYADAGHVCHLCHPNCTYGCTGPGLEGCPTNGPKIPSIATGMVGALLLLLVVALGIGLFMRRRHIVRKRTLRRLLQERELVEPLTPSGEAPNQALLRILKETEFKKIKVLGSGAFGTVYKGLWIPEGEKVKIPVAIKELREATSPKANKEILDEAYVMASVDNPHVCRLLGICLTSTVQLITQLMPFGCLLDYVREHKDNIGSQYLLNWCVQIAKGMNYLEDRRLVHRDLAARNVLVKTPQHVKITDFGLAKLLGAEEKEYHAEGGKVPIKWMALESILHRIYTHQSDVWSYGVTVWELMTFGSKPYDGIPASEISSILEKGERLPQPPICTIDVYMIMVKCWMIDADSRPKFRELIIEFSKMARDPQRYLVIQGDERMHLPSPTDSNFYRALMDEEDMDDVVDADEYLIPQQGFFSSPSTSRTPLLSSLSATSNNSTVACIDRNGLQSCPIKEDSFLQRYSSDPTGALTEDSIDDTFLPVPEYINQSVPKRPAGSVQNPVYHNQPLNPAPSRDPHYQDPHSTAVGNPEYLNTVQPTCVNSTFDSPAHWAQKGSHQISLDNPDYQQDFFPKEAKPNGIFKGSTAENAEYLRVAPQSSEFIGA

Compound	IC50 (HeLa [1])	IC50 (HepG2)	IC50 [4]	CC50 at 24 h [2]	IC50 [3]	Activity (HeLa [5])	Activity (HeLa [6])
O=C1CSC(N2N=C(c3ccccc3)CC2c2ccc3ccccc3c2)=N1 (centres undefined)	3.18 µM	15.7 µM	6.31 µM	345 µM	8.86 µM		
O=C1CSC(N2N=C(c3ccc(Cl)cc3)CC2c2ccc3ccccc3c2)=N1 (centres undefined)	6.32 µM	20.4 µM			13.2 µM		
COc1ccc(C2=NN(C3=NC(=O)CS3)C(c3ccc4ccccc4c3)C2)cc1 (centres undefined)	1.48 µM	10.4 µM		363 µM	6.94 µM		
Cc1ccc(C2=NN(C3=NC(=O)CS3)C(c3ccc4ccccc4c3)C2)cc1C (centres undefined)	0.86 µM	8.49 µM	0.12 µM	397 µM	6.02 µM	Non-toxic	Active
Cc1ccc(C2=NN(C3=NC(=O)CS3)C(c3ccc4ccccc4c3)C2)cc1 (centres undefined)	1.76 µM	12.7 µM	3.25 µM		7.79 µM		
O=C1CSC(N2N=C(c3ccc(F)cc3)CC2c2ccc3ccccc3c2)=N1 (centres undefined)	9.17 µM	24.1 µM			14.9 µM		
Cc1ccc(C2=NN(C3=NC(=O)CS3)C(c3cccc4ccccc34)C2)cc1C (centres undefined)	1.33 µM	5.94 µM	1.32 µM	383 µM	7.11 µM		

Second part, led by results:

IC50 (HeLa [1])	IC50 (HepG2)	IC50 [4]	Compound	CC50 at 24 h [2]	IC50 [3]	Activity (HeLa [5])	Activity (HeLa [6])
5.81 µM	13.4 µM		O=C1CSC(N2N=C(c3ccc(Br)cc3)CC2c2cccc3ccccc23)=N1 (centres undefined)		14.6 µM		
4.62 µM	10.1 µM		O=C1CSC(N2N=C(c3ccccc3)CC2c2cccc3ccccc23)=N1 (centres undefined)		11.2 µM		
3.21 µM	8.66 µM		Cc1ccc(C2=NN(C3=NC(=O)CS3)C(c3cccc4ccccc34)C2)cc1 (centres undefined)		10 µM		
4.22 µM	18.2 µM		O=C1CSC(N2N=C(c3ccc(Br)cc3)CC2c2ccc3ccccc3c2)=N1 (centres undefined)		11.7 µM		
2.54 µM	7.85 µM	5.53 µM	COc1ccc(C2=NN(C3=NC(=O)CS3)C(c3cccc4ccccc34)C2)cc1 (centres undefined)	273 µM	8.21 µM		
8.84 µM	16.4 µM		O=C1CSC(N2N=C(c3ccc(Cl)cc3)CC2c2cccc3ccccc23)=N1 (centres undefined)		16.4 µM		
11.2 µM	19.5 µM		O=C1CSC(N2N=C(c3ccc(F)cc3)CC2c2cccc3ccccc23)=N1 (centres undefined)		19.3 µM		
